ChEMBL document CHEMBL1138815, “Synthesis, structure-activity relationships, and in vivo properties of 3,4-dihydro-1H-pyrido[2,3-b]pyrazin-2-ones as corticotropin-releasing factor-1 receptor antagonists” (J Med Chem, 2004)

What was measured:
[1] = biological target: T1, Corticotropin-releasing factor receptor 1 (Rattus norvegicus, UniProt P35353); experiment: (§1) Inhibition of [125I]ovine-CRF binding to corticotropin releasing factor receptor 1
T1 sequence (P35353 whole entry): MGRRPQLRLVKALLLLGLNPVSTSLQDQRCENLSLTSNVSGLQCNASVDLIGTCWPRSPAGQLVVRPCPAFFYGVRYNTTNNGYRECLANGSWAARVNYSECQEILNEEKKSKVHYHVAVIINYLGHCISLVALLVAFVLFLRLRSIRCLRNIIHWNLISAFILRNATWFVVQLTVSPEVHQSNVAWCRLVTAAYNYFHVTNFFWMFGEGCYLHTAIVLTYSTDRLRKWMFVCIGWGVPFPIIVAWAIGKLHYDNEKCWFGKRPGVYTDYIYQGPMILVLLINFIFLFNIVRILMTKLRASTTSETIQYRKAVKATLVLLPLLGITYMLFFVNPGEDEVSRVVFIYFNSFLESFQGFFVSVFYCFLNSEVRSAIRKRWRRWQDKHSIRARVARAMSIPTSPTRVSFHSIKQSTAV
Procedure, shortened: (§2)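 CRF1 source is rat frontal cortex membranes (25 µg/well), washed by homogenization and 32000g spins. Incubated with 150 pM [125I]ovine-CRF for 2 h at 21 °C in 50 mM Hepes pH 7.0 with MgCl2, EGTA, protease inhibitors, Triton X-100, bacitracin and ovalbumin. Separated by filtration on PEI-treated GF/B filters and gamma counted. Nonspecific binding defined with 1 µM DMP696.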

[2] = biological target: T2, Corticotropin-releasing factor receptor 1 (Homo sapiens, UniProt P34998); experiment: as §1; procedure, shortened: as §2
T2 sequence (P34998 whole entry): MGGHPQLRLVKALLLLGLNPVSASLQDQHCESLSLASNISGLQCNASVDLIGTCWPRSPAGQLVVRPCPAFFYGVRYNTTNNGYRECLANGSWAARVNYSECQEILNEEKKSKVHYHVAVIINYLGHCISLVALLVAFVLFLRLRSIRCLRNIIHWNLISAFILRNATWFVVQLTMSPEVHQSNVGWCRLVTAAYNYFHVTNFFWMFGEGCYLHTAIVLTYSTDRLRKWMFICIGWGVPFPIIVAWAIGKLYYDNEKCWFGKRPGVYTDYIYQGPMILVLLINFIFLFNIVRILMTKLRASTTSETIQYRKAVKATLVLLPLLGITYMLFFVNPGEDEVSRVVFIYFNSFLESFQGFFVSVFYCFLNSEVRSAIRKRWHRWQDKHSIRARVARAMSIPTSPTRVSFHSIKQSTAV

[3] = Volume of distribution in Beagle dogs; assay type: ADME, organism-based, Canis lupus familiaris; conditions: dog, in vivo
Procedure, shortened: (§3)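 Beagle dogs dosed iv at 1.0 mg/kg (n = 2) in propylene glycol:water:N,N-dimethylacetamide 80:10:10, or po at 5.0 mg/kg (n = 2) in Labrafil:ethanol:Tween 80 85:10:5. Blood drawn by jugular venipuncture at 0–24 h (iv from 0.1 h, po from 0.5 h). Plasma stored at -20 °C, levels measured by LC/MS/MS.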

[4] = Mean total plasma concentration was determined in the defensive withdrawal model of rats after oral administration; Dose 1 mg/kg; assay type: ADME, organism-based; set-up: dose 1 mg/kg, route oral; conditions: rat, in vivo, read-out: Mean total plasma concentration
[5] = biological target: T3, Corticotropin-releasing factor receptor 1 (Rattus norvegicus) (UniProt P35353); experiment: Percent occupancy of corticotropin releasing factor receptor 1 in defensive withdrawal model in rats after oral administration; Dose 3 mg/kg; assay type: organism-based; set-up: dose 3 mg/kg; conditions: at 3 mg/kg
T3 sequence (whole entry): T1 sequence (P35353 whole entry)
Procedure, shortened: (§4)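 After oral dosing at 1, 3 or 10 mg/kg in the defensive withdrawal rats, CRF1 occupancy in parietal cortex measured by ex vivo autoradiography; n = 5.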

Rattus norvegicus [6] = experiment: Percent decrease in exit latency was determined in the defensive withdrawal model of rats after oral administration; Dose 3 mg/kg; assay type: functional
Procedure, shortened: (§5)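 Male Sprague–Dawley rats (180–300 g) dosed po at 1, 3 or 10 mg/kg in 0.25% methocel suspension, 1 h before testing. Each rat placed in a darkened chamber inside a brightly lit open field; latency to emerge timed. Result expressed as % decrease versus vehicle, n = 8 per dose.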

Rattus norvegicus [7] = experiment: Percent decrease in exit latency was determined in the defensive withdrawal model of rats after oral administration; Dose 1 mg/kg; assay type: functional; procedure, shortened: as §5
[8] = Bioavailability in Beagle dogs; assay type: ADME, organism-based, Canis lupus familiaris; conditions: dog, in vivo, read-out: Bioavailabiility; procedure, shortened: as §3
[9] = Clearance in Beagle dogs; assay type: ADME, organism-based, Canis lupus familiaris; conditions: dog, in vivo; procedure, shortened: as §3
Rattus norvegicus [10] = experiment: Percent decrease in exit latency was determined in the defensive withdrawal model of rats after oral administration; Dose 10 mg/kg; assay type: functional; procedure, shortened: as §5
[11] = Mean free plasma concentration was determined in the defensive withdrawal model of rats after oral administration; Dose 3 mg/kg; assay type: ADME, organism-based; set-up: dose 3 mg/kg, route oral; conditions: rat, in vivo
[12] = Mean free plasma concentration was determined in the defensive withdrawal model of rats after oral administration; Dose 10 mg/kg; assay type: ADME, organism-based; set-up: dose 10 mg/kg, route oral; conditions: rat, in vivo
[13] = Mean free plasma concentration was determined in the defensive withdrawal model of rats after oral administration; Dose 1 mg/kg; assay type: ADME, organism-based; set-up: dose 1 mg/kg, route oral; conditions: rat, in vivo
[14] = biological target: Vasopressin V1 receptor (Homo sapiens) (UniProt P37288+P47901); experiment: Inhibition of Vasopressin V1 receptor at 10 uM; assay type: protein assay
[15] = Half life in Beagle dogs; assay type: ADME, Canis lupus familiaris; conditions: dog, in vivo; procedure, shortened: as §3
[16] = Mean total plasma concentration was determined in the defensive withdrawal model of rats after oral administration; Dose 10 mg/kg; assay type: ADME, organism-based; set-up: dose 10 mg/kg, route oral; conditions: rat, in vivo, read-out: Mean total plasma concentration
[17] = biological target: Corticotropin releasing factor receptor (Rattus norvegicus, UniProt P47866+P35353); experiment: Inhibition of corticotropin releasing factor-induced ACTH release from rat pituitary cells; assay type: functional, cell-based; conditions: pituitary gland cell
Procedure, shortened: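 Cultured rat pituitary cells stimulated with 0.3 nM CRF, with inhibition of ACTH release measured across a concentration range to give IC50; n = 3.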

[18] = biological target: T3, Corticotropin-releasing factor receptor 1 (Rattus norvegicus); experiment: Percent occupancy of corticotropin releasing factor receptor 1 in defensive withdrawal model in rats after oral administration; Dose 10 mg/kg; assay type: organism-based; set-up: dose 10 mg/kg; conditions: at 10 mg/kg; procedure, shortened: as §4
[19] = biological target: T4, Adenosine receptor A3 (Homo sapiens) (UniProt P0DMS8); experiment: Inhibition of Adenosine A3 receptor at 10 uM
T4 sequence (whole entry): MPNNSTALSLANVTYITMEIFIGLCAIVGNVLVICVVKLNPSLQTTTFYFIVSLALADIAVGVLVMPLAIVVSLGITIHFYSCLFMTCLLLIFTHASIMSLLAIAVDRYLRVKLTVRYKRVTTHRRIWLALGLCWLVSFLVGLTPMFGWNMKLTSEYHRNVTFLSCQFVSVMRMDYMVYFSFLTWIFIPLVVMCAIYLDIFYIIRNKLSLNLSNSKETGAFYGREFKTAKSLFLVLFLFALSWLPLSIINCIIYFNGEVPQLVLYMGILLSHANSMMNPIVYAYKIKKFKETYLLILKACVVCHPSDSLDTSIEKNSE

[20] = biological target: Cannabinoid receptor 1 (Homo sapiens) (UniProt P21554); experiment: Inhibition of Cannabinoid receptor 1 at 10 uM
[21] = biological target: T3, Corticotropin-releasing factor receptor 1 (Rattus norvegicus); experiment: Percent occupancy of corticotropin releasing factor receptor 1 in defensive withdrawal model in rats after oral administration; Dose 1 mg/kg; assay type: functional, organism-based; set-up: dose 1 mg/kg; conditions: at 1 mg/kg; procedure, shortened: as §4
[22] = Mean total plasma concentration was determined in the defensive withdrawal model of rats after oral administration; Dose 3 mg/kg; assay type: ADME, organism-based; set-up: dose 3 mg/kg, route oral; conditions: rat, in vivo, read-out: Mean total plasma concentration

Chain of Vasopressin V1 receptor (Homo sapiens) (P37288 whole entry, looked up): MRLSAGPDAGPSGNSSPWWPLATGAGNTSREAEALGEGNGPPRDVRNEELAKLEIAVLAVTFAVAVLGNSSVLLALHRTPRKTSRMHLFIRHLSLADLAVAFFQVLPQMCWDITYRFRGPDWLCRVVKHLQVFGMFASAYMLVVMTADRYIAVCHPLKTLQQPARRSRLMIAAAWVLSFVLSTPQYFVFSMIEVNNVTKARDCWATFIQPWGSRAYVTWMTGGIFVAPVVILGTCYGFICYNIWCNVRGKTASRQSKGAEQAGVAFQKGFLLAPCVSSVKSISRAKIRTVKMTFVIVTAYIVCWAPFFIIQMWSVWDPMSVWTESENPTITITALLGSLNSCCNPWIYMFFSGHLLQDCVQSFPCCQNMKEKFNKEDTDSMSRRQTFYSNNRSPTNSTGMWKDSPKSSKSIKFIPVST
Chain of Vasopressin V1 receptor (Homo sapiens) (P47901 whole entry, looked up): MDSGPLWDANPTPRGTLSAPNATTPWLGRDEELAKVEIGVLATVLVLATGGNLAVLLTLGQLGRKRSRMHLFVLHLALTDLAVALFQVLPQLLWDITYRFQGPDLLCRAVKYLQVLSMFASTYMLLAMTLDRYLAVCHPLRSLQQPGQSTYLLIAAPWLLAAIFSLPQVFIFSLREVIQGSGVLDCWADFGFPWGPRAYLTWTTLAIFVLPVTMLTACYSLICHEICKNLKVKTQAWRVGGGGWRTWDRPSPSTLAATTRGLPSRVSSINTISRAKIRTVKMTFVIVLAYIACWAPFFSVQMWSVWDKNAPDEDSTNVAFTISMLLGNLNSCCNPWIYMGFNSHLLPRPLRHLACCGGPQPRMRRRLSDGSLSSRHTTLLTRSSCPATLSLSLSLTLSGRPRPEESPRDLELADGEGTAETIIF
Chain of Cannabinoid receptor 1 (Homo sapiens) (P21554 whole entry): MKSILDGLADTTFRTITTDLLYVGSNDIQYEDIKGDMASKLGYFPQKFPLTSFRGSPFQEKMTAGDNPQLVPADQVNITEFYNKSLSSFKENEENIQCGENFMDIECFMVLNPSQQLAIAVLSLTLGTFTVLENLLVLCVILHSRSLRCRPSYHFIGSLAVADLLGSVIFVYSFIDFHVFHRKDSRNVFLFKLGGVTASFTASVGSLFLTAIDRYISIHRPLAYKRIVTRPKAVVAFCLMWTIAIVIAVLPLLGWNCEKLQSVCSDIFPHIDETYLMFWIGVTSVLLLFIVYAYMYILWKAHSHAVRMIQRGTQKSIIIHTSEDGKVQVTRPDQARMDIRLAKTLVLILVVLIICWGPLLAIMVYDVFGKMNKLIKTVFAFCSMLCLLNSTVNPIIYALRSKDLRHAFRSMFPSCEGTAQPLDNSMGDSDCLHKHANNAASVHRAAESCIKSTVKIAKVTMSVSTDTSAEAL

IC50 [1] [nM]	SMILES	further results
2.6	CCCN(CCOC)c1cc(C)nc2c1NC(=O)CN2c1ccc(C(C)C)cc1Cl	–
0.49	CCCCN(CC)c1cc(C)nc2c1NC(=O)CN2c1ccc(Cl)cc1Cl	–
10	CCCCN(CC)c1cc(C)nc2c1NC(=O)CN2c1ccc(Cl)cc1C#N	–
18	COCCN(CCOC)c1cc(C)nc2c1NC(=O)CN2c1ccc(C(C)C)cc1Cl	–
–	CCCCN(CC)c1cc(C)nc(N(CC)c2ccc(C(C)C)cc2Br)n1	Ki [2]: 18 nM
126	Cc1cc(N2CCOCC2)c2c(n1)N(c1ccc(C(C)C)cc1Br)CC(=O)N2	–
> 1000	CCCCNc1cc(C)nc2c1NC(=O)CN2c1ccc(OC)cc1Cl	–
2.2	CCCCN(CC)c1cc(C)nc2c1NC(=O)CN2c1ccc(C#N)cc1Cl	–
92	CCN(CCCC#N)c1cc(C)nc2c1NC(=O)CN2c1ccc(OC)cc1C	–
4.2	CCCCN(CC)c1cc(C)nc2c1NC(=O)CN2c1ccc(OC)nc1C	–
0.5	CCCCN(CC)c1cc(C)nc2c1NC(=O)CN2c1cc(F)c(OC)cc1Cl	–
> 1000	CCNc1cc(C)nc2c1NC(=O)CN2c1ccc(OC)cc1Cl	–
0.3	CCCCN(CC)c1cc(C)nc2c1NC(=O)CN2c1ccc(OC)cc1Cl	–
49	CCCCN(CC)c1cc(C)nc2c1NC(=O)CN2c1ccc(C(C)C)cc1	–
4.1	CCN(CC1CCCO1)c1cc(C)nc2c1NC(=O)CN2c1ccc(C(C)C)cc1Br (stereo unspecified)	–
3.3	CCCCN(CC)c1cc(C)nc2c1NC(=O)CN2c1c(Cl)cc(C#N)cc1Cl	–
305	CCN(CCCS(C)(=O)=O)c1cc(C)nc2c1NC(=O)CN2c1ccc(C(C)C)cc1Br	–
0.92	CCCCN(CC)c1cc(C)nc2c1NC(=O)CN2c1ccc(OC)cc1C	–
1.5	CCN(c1cc(C)nc2c1NC(=O)CN2c1cc(F)c(OC)cc1Cl)C(C)C	–
198	CCC(CC)Nc1cc(C)nc2c1NC(=O)CN2c1ccc(Cl)cc1Cl	–
0.82	CCCCN(CC)c1cc(C)nc2c1NC(=O)CN2c1ccc(OC)nc1OC	Volume of distribution [3]: 40.6 L/kg; concentration [4]: 3.1 nM; Occupancy [5]: 23%; Decrease in exit latency (Rattus norvegicus [6]): 14%; Decrease in exit latency (Rattus norvegicus [7]): 0%; bioavailability [8]: 24%; Clearance [9]: 27.8 mL/min/kg; Decrease in exit latency (Rattus norvegicus [10]): 81%; Mean free plasma concentration [11]: 0.36 nM; Mean free plasma concentration [12]: 1.02 nM; Mean free plasma concentration [13]: 0.05 nM; inhibition [14]: 47%; T1/2 [15]: 27.6 h; concentration [16]: 61.5 nM; IC50 [17]: 38.7 nM; Occupancy [18]: 59%; inhibition [19]: 49%; inhibition [20]: 53%; Occupancy [21]: 17%; concentration [22]: 21.7 nM
7.1	CCCCN(CC)c1cc(C)nc2c1NC(=O)CN2c1ccccc1Br	–
0.91	CCCCN(CC)c1cc(C)nc2c1NC(=O)CN2c1ccc(C(C)C)cc1Cl	–
1.2	CCCN(CCC)c1cc(C)nc2c1NC(=O)CN2c1ccc(C#N)cc1Cl	–
1.8	CCCN(CC1CCC1)c1cc(C)nc2c1NC(=O)CN2c1ccc(C#N)cc1Cl	–
0.7	CCCCN(CC)c1cc(C)nc2c1NC(=O)CN2c1ccc(C(C)C)cc1Br	–
